MEKK2 WT-MEK5 = modulators of MEK5 binding to wildtype MEKK2, primary screen, biochemical, multiplex bead flow cytometry, Alexa488-MEK5; AID 1531, 2009; 1.1% of 290,000 active; binding response (% of control), % at 10 µM; Alexa488-MEK5 binding to MEKK2 WT; actives lie on both sides; in the data active = binding response below about 67% or above about 130%
ABCB1 block = ABCB1 efflux pump inhibitors, primary screen, cell-based, multiplex, flow cytometry, ABCG2 counter-screen. CCRF-Adr cells, JC-1 efflux. inhibition, % at 6.6 µM. 0.067% of 190,000 active. AID 1326, 2008; in the data active = inhibition above about 40%;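 also: 0% = vehicle and 100% = reference inhibitor; higher value means more JC-1 retained so stronger ABCB1 efflux block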
Efflux pump mplx = inhibitors of Candida efflux pumps in yeast, primary screen, S. cerevisiae, Nile Red, multiplex; S. cerevisiae Candida pump triplex; AID 485275, 2010; 0.44% of 330,000 active; inhibition, % at 10 µM;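 active = plate passing quality check with inhibition over a set limit, or well fluorescence over plate mean plus 4 SD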;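 also: Nile Red retained in pooled yeast measured as flow cytometry median fluorescence; 0% = buffer negative control and 100% = Enniatin B positive control; higher means more Nile Red kept so more efflux inhibition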
MEKK2 mut-MEK5 = MEK5 binding signal on mutant MEKK2 PB1, primary screen, biochemical, multiplex bead flow cytometry, Alexa488-MEK5. Alexa488-MEK5 binding to MEKK2 mutant. 0.35% of 290,000 active. percent response, % at 10 µM. AID 1530, 2009; in the data active = percent response above about 24%, passing the limit was not always enough
ABCG2 block = ABCG2 efflux pump inhibitors, primary screen, multiplex with ABCB1, IgMXP3 cells, flow cytometry. Broad substrate specificity ATP-binding cassette transporter ABCG2 (Homo sapiens), Q9UNQ0. JC-1 efflux. inhibition, % at 6.6 µM. 0.1% of 190,000 active. AID 1325, 2008;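 active = inhibition above 80%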;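 also: 0% = DMSO and 100% = nicardipine control wells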
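material = IgMXP3 (ABCG2) plus far-red-tagged CCRF-Adr (ABCB1) cells | amount = 3 million cells/mL, equal mix of both lines | also added = JC-1 transporter substrate | dosing = one concentration, 6.6 µM final | schedule = 10 min at 25 °C | measured by = flow cytometric JC-1 green MFI at 530 nm | read-out basis = percent efflux inhibition, scaled nicardipine 100% to DMSO 0%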
MEKK3 PB1 HTS = modulators of MEKK3-MEK5 PB1 binding, primary screen, biochemical, wildtype MEKK3, multiplex bead flow cytometry, Alexa488-MEK5; Mitogen-activated protein kinase kinase kinase 3 (Homo sapiens), Q99759; bead-based flow cytometry, Alexa488-MEK5 binding to MEKK3; actives lie on both sides; 0 = blocked by unlabeled MEK5, 100 = vehicle; binding response (% of control), % at 10 µM; 1.4% of 290,000 active; AID 1529, 2009;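 active = binding response more than 3 SD above or below the average of its plate-row segment, actives on both sides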;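 also: Alexa488 bead fluorescence after subtracting the streptavidin-only scavenger bead signal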
Target sequence (Q99759 whole entry, looked up): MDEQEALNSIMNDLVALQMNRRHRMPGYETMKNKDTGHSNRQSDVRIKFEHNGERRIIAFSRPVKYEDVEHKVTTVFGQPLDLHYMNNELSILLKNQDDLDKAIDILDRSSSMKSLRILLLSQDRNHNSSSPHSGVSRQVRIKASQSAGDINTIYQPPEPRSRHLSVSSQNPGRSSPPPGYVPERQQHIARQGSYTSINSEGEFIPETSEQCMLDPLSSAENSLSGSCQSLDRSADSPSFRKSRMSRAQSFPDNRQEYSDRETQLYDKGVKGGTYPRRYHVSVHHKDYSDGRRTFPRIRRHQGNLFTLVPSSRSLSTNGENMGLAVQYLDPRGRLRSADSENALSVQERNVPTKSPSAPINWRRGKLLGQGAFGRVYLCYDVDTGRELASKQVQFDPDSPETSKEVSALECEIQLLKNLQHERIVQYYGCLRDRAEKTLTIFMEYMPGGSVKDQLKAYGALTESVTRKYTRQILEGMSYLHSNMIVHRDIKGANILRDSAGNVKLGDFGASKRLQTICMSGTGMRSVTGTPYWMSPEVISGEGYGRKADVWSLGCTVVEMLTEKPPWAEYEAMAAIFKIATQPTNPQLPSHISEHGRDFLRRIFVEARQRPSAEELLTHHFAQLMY
MEKK2wt confirm = modulators of MEK5 binding to wildtype MEKK2, confirmation, biochemical, single concentration, multiplex bead flow cytometry; shares compounds with MEKK3 PB1 HTS; Alexa488-MEK5 binding to MEKK2 WT; actives lie on both sides; binding response (% of control), % at 10 µM; 2.4% of 5,900 active; in the data active = binding response below about 16% or above about 210%; inactive = in between
MEKK2mut confirm = mutant MEKK2 PB1-MEK5 binding signal retest – biochemical, single concentration, multiplex bead flow cytometry, confirmation. Alexa488-MEK5 binding to MEKK2 mutant. 2% of 5,900 active. shares compounds with MEKK3 PB1 HTS. percent response, % at 10 µM; in the data active = percent response mostly above about 71%, no sharp cut-off; inactive = mostly below about 38%;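 also: higher means compound restores mutant binding toward wildtype level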
MEKK3 confirm = MEKK3 wild-type PB1 binding to MEK5, inhibitors, confirmation, biochemical, bead multiplex flow cytometry, single concentration, wildtype; Alexa488-MEK5 binding to MEKK3; hits give low values; shares compounds with MEKK3 PB1 HTS; 1.8% of 5,900 active; binding response (% of control), % at 10 µM;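 active = binding response below 72% of control, or above a set upper limit, though filed actives all read lower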;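 also: 100% = DMSO only wells and 0% = binding blocked by excess unlabeled MEK5; lower values mean stronger disruption of MEK5 binding to MEKK3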
Starred values were filed as active, the others as inactive; / = no result shown; ! = a repeat was not active; [ ] = dose if it differs, or a comment. Hits are enriched below; roughly 2.5% of the tested compounds scored in any of these assays.

SMILES | MEKK2 WT-MEK5 | ABCB1 block | Efflux pump mplx | MEKK2 mut-MEK5 | ABCG2 block | MEKK3 PB1 HTS | MEKK2wt confirm | MEKK2mut confirm | MEKK3 confirm
NC(N)=N/N=C/c1c(Cl)cccc1Cl | 51 | 1 | 0 | -13 | 4 | 44*![inhibitor] | 102 | -4 | 100
COc1cccc(Nc2nc3ccccc3n3nnnc23)c1 | 3.0*[inhibitor] | 1 | 0 | -14 | 3 | 2.0*[inhibitor] | 104 | -1 | 100
COc1ccc(NC(=O)/C(C#N)=C\c2ccc(Br)o2)cc1 | 99 | / | 0 | -4 | / | 105 | / | / | /
O=C(Nc1cccnc1)c1cn(-c2ccccc2)nc1-c1cccs1 | 104 | 0 | 0 | 0 | -2 | 101 | / | / | /
CCOc1cc(S(=O)(=O)n2cnc(C)c2)ccc1Cl | 123 | 1 | 0 | 2 | 6 | 148* | 93 | -2 | 101
Cc1cc(NC(=O)c2cccc(COc3ccc(Br)cc3)c2)no1 | 106 | 0 | 0 | 6 | 5 | 102 | / | / | /
CCOc1cc(CNC2CCCC2)cc(Cl)c1OCc1ccccc1 | 141* | 1 | 0 | 22 | 5 | 105 | 115 | 19 | 103
CCOC(=O)C1=C(Cc2ccc(F)cc2)C(=O)c2ccccc2C1=O | 104 | 0 | 0 | 3 | 3 | 104 | / | / | /
c1ccc(NCc2ccccn2)cc1 | 130 | 0 | 0 | 6 | 1 | 138* | 94 | -7 | 96
FC(F)(F)c1ccc2c(c1)nc1n2CCCC1 | 109 | 0 | 0 | 3 | 1 | 104 | / | / | /
CCc1nc(C)ccc1OC(=O)C12CC3CC(CC(C3)C1)C2 | 138* | 0 | 0 | 3 | 9 | 106 | 92 | -10 | 94
Cc1nnc(SCC(=O)NCc2ccco2)[nH]c1=O | 135* | 0 | 0 | 7 | 0 | 133* | 104 | 3 | 102
O=C(O)CCN1C(=O)C2C3CC(C2C1=O)C1C(c2ccccc2)c2sc(=O)n(-c4ccccc4)c2SC31 (stereo not drawn) | 112 | 0 | 0 | 0 | -1 | 129* | 99 | 3 | 99
CSCCNC(=O)Nc1c(-c2c(Cl)cccc2Cl)noc1C | 86 | / | 0 | -26 | / | 67*[inhibitor] | 102 | 4 | 102
O=C1c2ccccc2N2C(=O)c3ccccc3C2N1Cc1ccccc1 (stereo not drawn) | 112 | / | 0 | 32 | / | 130* | 103 | -3 | 102
Cc1cccc(C(=O)N=c2sccn2C)c1[N+](=O)[O-] | 100 | / | 0 | 9 | / | 102 | / | / | /
Cc1ccccc1-c1ccccc1CN1[C@@H](C(C)C)COCCS1(=O)=O | / | / | 0 | / | / | / | / | / | /
CCCCCC(=O)Nc1ccc(-c2csc(N)n2)cc1 | 104 | 0 | 0 | 6 | 3 | 102 | / | / | /
COc1cc(/C=C/C(=O)OCC(=O)Nc2cc(S(=O)(=O)N3CCCCC3)ccc2C)ccc1O | 99 | 0 | 0 | -1 | -2 | 100 | / | / | /
CCOc1cc(/C=N/N=C2/NC(=O)C(CC(=O)O)S2)ccc1OCc1ccc(Cl)cc1 (stereo not drawn) | 73 | -2 | 0 | -12 | -3 | 66 | / | / | /
CCCc1cc(=O)[nH]c(SCC(=O)NCCC2=CCCCC2)n1 | 97 | 2 | 0 | -4 | 12 | 102 | / | / | /
CC(=O)Nc1ccc(S(=O)(=O)N[C@@H](C)C(=O)OCC(=O)c2ccc(C)cc2)cc1 | / | / | 0 | / | / | / | / | / | /
COc1ccc(NC(=O)N(Cc2cccs2)Cc2cc3cc4c(cc3[nH]c2=O)OCO4)cc1 | 100 | 0 | 1 | 1 | -1 | 137* | 99 | 2 | 104
CCOC(=O)N1CCN(CC(=O)Nc2nnc(C(F)(F)F)s2)CC1 | 104 | / | 0 | 1 | / | 103 | / | / | /
O=C(CNS(=O)(=O)c1cccs1)NCc1ccc(F)cc1 | 130 | 0 | 0 | 6 | 0 | 142* | 102 | 1 | 102
SMILES | MEKK2 WT-MEK5 | ABCB1 block | Efflux pump mplx | MEKK2 mut-MEK5 | ABCG2 block | MEKK3 PB1 HTS | MEKK2wt confirm | MEKK2mut confirm | MEKK3 confirm
COc1ccc(OCC(O)Cn2c(=N)n(Cc3ccccc3)c3ccccc32)cc1 (stereo not drawn) | 122 | 1 | 0 | 5 | 0 | 95 | / | / | /
O=c1sc2ccccc2c(=O)n1Cc1ccccc1F | 125 | 1 | 0 | 6 | 9 | 139* | 105 | 4 | 104
Cc1cccc(-c2noc(CCCC(=O)N3CCOCC3)n2)c1 | 108 | 0 | 0 | 7 | 3 | 102 | / | / | /
COc1ccc(CCNC(=O)CCN2C(=O)COc3ccccc32)cc1OC | 90 | 1 | 0 | -10 | 4 | 81*[inhibitor] | 100 | -3 | 98
COc1ccc(S(=O)(=O)NCc2ccccn2)c(Cl)c1Cl | 101 | 1 | 0 | 3 | 6 | 100 | / | / | /
COc1ccc(NC(=O)Cc2c(F)cccc2Cl)c(OC)c1 | 3.0*[inhibitor] | 0 | 0 | -8 | 19 | 1.0*[inhibitor] | 102 | -1 | 100
CC(=O)Nc1cc[n+](C(C)C(=O)c2ccc(Cl)cc2)cc1 (stereo not drawn) | 54 | 0 | 0 | -14 | 1 | 41*[inhibitor] | 103 | 0 | 100
